According to ChEMBL document CHEMBL1128338, “Synthesis and activity of some antimalarial bisquinolines” (J Med Chem, 1995):

Experiments:
[1] = system: Plasmodium falciparum; test: In vitro inhibition chloroquine-resistant Plasmodium falciparum K1; format: functional, organism-based
How it was run: (§1)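 P. falciparum blood-stage cultures plated at c. 1% parasitemia, 2% hematocrit, exposed to a range of drug concentrations (compounds from 30 mM DMSO stocks; final DMSO <0.1%). Incubated 4 days with daily replacement of drug-containing medium. Growth curves run in duplicate; IC50 taken as concentration giving 50% growth inhibition.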

[2] = system: Plasmodium falciparum; test: In vitro inhibition of chloroquine-resistant Plasmodium falciparum FAC8; format: functional, organism-based; how it was run: as §1
[3] = Resistance index as the ratio of IC50 value against K1 to that of D10 strains.; format: functional
How it was run: (§2)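 Ratio of IC50 against the CQ-resistant strain (FAC8 or K1) to IC50 against CQ-sensitive D10. IC50s from 4-day growth assays at c. 1% parasitemia, 2% hematocrit, daily drug-medium replacement, duplicate growth curves.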

[4] = system: Plasmodium falciparum; test: In vitro inhibition of chloroquine-sensitive Plasmodium falciparum D-10; format: functional, organism-based; how it was run: as §1
[5] = Resistance index as the ratio of IC50 value against FAC8 to that of D10 strains.; format: functional; how it was run: as §2

| SMILES | IC50 [1] | IC50 [2] | Resistance index [3] | IC50 [4] | Resistance index [5] |
| --- | --- | --- | --- | --- | --- |
| CCN(CC)CCCC(C)Nc1ccnc2c(NC(=O)CCC(=O)Nc3cccc4c(NC(C)CCCN(CC)CC)ccnc34)cccc12 (stereo not given) | 2500 nM | 1200 nM | 5 | 500 nM | 2.2 |
| CCN(CC)CCCC(C)Nc1ccnc2c(NC(=O)CCCCCCCCC(=O)Nc3cccc4c(NC(C)CCCN(CC)CC)ccnc34)cccc12 (stereo not given) | 290 nM | 310 nM | 1.1 | 260 nM | 1.2 |
| CCN(CC)CCCC(C)Nc1ccnc2ccc(NC(=O)C(=O)Nc3ccc4nccc(NC(C)CCCN(CC)CC)c4c3)cc12 (stereo not given) | 2200 nM | 1800 nM | 0.8 | 2600 nM | 0.7 |
| CCN(CC)CCCC(C)Nc1ccnc2c(NC(=O)CCCCCCC(=O)Nc3cccc4c(NC(C)CCCN(CC)CC)ccnc34)cccc12 (stereo not given) | 600 nM | 350 nM | 1.6 | 380 nM | 0.9 |
| CCN(CC)CCCC(C)Nc1ccnc2ccc(NC(=O)CCCCCCC(=O)Nc3ccc4nccc(NC(C)CCCN(CC)CC)c4c3)cc12 (stereo not given) | 7400 nM | 5200 nM | 1.5 | 5000 nM | 1 |
| CCN(CC)CCCC(C)Nc1ccnc2ccc(NC(=O)CCCCCCCCC(=O)Nc3ccc4nccc(NC(C)CCCN(CC)CC)c4c3)cc12 (stereo not given) | 8400 nM | 3800 nM | 1.5 | 5700 nM | 0.7 |
| CCN(CC)CCCC(C)Nc1ccnc2ccc(NC(=O)CCCCC(=O)Nc3ccc4nccc(NC(C)CCCN(CC)CC)c4c3)cc12 (stereo not given) | 15900 nM | 10300 nM | 1.7 | 9600 nM | 1.1 |
| CCN(CC)CCCC(C)Nc1ccnc2c(NC(=O)CCCCC(=O)Nc3cccc4c(NC(C)CCCN(CC)CC)ccnc34)cccc12 (stereo not given) | 230 nM | 120 nM | 1.8 | 130 nM | 0.9 |
| CCN(CC)CCCC(C)Nc1ccnc2c(NC(=O)C(=O)Nc3cccc4c(NC(C)CCCN(CC)CC)ccnc34)cccc12 (stereo not given) | 2300 nM | 1900 nM | 1.7 | 1300 nM | 1.4 |
